Laboratory results reported in ChEMBL document CHEMBL2177030.
Calls of active or inactive are those of the source. No cut-off for these calls is given here.

Legend:
[1] = biological target: T1, Pancreatic lipase-related protein 2 (Cavia porcellus) (UniProt P81139); assay: Inhibition of guinea pig recombinant PLRP2 expressed in Aspergillus oryzae at 200 molar excess compound concentration pre-incubated for 2 hrs with enzyme before substrate addition by pH-stat technique
T1 sequence (whole entry): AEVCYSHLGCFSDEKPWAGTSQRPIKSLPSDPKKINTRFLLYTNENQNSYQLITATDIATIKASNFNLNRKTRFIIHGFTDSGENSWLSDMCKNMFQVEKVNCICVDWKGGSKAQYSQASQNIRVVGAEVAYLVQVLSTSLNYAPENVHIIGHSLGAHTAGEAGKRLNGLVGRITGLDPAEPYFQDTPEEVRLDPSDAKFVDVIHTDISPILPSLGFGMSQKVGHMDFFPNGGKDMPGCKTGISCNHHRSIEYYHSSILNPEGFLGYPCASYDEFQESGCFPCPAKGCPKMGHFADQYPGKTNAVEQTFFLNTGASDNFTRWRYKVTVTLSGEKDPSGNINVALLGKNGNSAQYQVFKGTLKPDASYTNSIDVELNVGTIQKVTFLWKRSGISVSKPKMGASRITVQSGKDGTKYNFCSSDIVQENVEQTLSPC

[2] = biological target: T2, Cutinase 1 (Fusarium vanettenii) (UniProt P00590); assay: Inhibition of Fusarium solani pisi cutinase pre-incubated for 30 mins with enzyme before substrate addition by pH-stat technique
T2 sequence (whole entry): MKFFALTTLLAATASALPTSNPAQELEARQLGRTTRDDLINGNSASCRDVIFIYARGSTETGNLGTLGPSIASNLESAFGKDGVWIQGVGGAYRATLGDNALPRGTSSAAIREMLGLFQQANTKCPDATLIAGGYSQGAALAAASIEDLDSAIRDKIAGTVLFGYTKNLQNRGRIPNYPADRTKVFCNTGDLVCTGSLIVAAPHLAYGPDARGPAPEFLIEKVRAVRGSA
Method in brief: (§1)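 Cutinase was preincubated for 30 min at 25 °C in 2 mM NaTDC, substrate absent, at inhibitor molar excess xI 2, 4, 20, 40 or 100. Residual activity was measured by pH-stat at 37 °C on TC4 emulsion at pH 8.0 with 0.25 mM NaTDC. xI50 is the molar excess giving 50% activity. Isopropanol controls were run. At least duplicate.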

[3] = biological target: T2, Cutinase 1 (Fusarium vanettenii); assay: Inhibition of Fusarium solani pisi cutinase assessed as residual enzyme activity pre-incubated for 30 mins with enzyme before substrate addition by pH-stat technique; method in brief: as §1
[4] = biological target: T3, Gastric triacylglycerol lipase (Canis lupus familiaris) (UniProt P80035); assay: Inhibition of dog recombinant gastric lipase expressed in transgenic maize at 200 molar excess compound concentration pre-incubated for 2 hrs with enzyme before substrate addition by pH-stat technique; format: single protein; conditions: Stomach
T3 sequence (whole entry): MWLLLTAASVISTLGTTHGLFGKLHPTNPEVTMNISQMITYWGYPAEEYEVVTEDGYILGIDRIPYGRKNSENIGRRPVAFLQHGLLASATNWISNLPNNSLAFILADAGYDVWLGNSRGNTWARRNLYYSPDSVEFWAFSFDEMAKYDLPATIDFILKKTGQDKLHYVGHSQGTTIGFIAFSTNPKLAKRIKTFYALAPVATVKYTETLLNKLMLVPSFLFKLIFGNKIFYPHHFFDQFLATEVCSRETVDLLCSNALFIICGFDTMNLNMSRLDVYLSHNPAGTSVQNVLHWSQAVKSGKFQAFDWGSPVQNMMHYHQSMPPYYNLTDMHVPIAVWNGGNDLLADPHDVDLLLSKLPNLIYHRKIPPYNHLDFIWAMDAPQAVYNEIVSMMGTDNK

[5] = biological target: T2, Cutinase 1 (Fusarium vanettenii); assay: Inhibition of Fusarium solani pisi cutinase assessed as half inactivation time pre-incubated with enzyme before substrate addition by pH-stat technique
Method in brief: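 Cutinase was preincubated at 25 °C with inhibitor at xI 4 in 2 mM NaTDC for 1 h. Residual activity was sampled at intervals by pH-stat at 37 °C on TC4 emulsion in 2.5 mM Tris-HCl pH 8.0, 150 mM NaCl, 0.25 mM NaTDC. t1/2 was taken from the time course. Runs were done at least in duplicate.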

[6] = system: Mycobacterium tuberculosis; assay: Inhibition of Mycobacterium tuberculosis LipY at 40 molar excess compound concentration pre-incubated for 30 mins with enzyme before substrate addition by pH-stat technique
[7] = biological target: T4, Pancreatic triacylglycerol lipase (Homo sapiens) (UniProt P16233); assay: Inhibition of human recombinant pancreatic lipase expressed in Pichia pastoris at 200 molar excess compound concentration pre-incubated for 2 hrs with enzyme before substrate addition by pH-stat technique
T4 sequence (whole entry): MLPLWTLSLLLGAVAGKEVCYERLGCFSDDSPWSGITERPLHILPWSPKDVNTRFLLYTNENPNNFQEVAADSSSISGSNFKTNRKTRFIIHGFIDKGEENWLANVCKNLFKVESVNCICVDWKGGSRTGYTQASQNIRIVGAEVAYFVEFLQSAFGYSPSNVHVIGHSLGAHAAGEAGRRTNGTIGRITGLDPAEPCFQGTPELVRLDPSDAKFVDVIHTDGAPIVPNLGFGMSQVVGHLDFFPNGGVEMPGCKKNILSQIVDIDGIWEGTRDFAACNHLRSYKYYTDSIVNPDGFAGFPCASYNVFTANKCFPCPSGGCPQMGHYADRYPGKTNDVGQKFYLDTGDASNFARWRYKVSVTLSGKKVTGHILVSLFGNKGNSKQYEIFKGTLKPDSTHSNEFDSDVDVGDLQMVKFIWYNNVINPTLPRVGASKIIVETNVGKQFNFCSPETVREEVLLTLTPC

[8] = biological target: Monoacylglycerol lipase (Mycobacterium tuberculosis H37Rv) (UniProt O07427); assay: Inhibition of Mycobacterium tuberculosis Rv0183 pre-incubated for 30 mins with enzyme before substrate addition by pH-stat technique
Method in brief: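 Rv0183 was preincubated 30 min at 25 °C without NaTDC at inhibitor molar excess 2, 4, 20, 40 or 100. Residual monoglyceride lipase activity was measured by pH-stat at 37 °C with MC18 emulsion, pH 8.0, 3 mM NaTDC. xI50 was read from the residual-activity curve. Solvent controls were run. At least duplicate.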

Chain of Monoacylglycerol lipase (Mycobacterium tuberculosis H37Rv) (O07427 whole entry): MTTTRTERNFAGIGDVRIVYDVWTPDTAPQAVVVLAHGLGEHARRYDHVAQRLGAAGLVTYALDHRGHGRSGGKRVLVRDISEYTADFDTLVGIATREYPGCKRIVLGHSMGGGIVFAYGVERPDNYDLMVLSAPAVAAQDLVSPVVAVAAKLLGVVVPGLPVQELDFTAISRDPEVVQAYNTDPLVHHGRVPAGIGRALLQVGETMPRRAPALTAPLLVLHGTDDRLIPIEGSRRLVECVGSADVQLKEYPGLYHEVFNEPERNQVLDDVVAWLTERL

CO[P@]1(=O)OC[C@H]2COC(=O)C2=C(C)O1 (racemic)
inhibition [1]: inactive | XI50 [2]: 0.96 molar excess | Activity [3]: 6% | inhibition [4]: inactive | T1/2 [5]: 10.8 s | inhibition [6]: 14% | inhibition [7]: inactive | XI50 [8]: 5.22 molar excess
